The text below walks through data of ChEMBL document CHEMBL1649336, “Isolation and characterization of minor analogues of silvestrol and other constituents from a large-scale re-collection of Aglaia foveolata” (J Nat Prod, 2010).

Test [1] deals with HT-29. The test is described as follows: Cytotoxicity against human HT-29 cells after 3 days by sulforhodamine B assay. Conditions: HT-29, 72 h, read-out: ED50 (the source's name). The format is functional. A digest of the protocol:
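HT-29 (ATCC) cells grown in MEME with 10% FBS and antibiotics at 37 °C, 5% CO2, used one day after a medium change at 60–70% confluence. 9500 cells/well exposed in triplicate to serial dilutions (10% DMSO vehicle, also the control) for 3 days. Cells fixed with cold TCA, stained with 0.4% SRB, dye solubilized in 10 mM Tris (pH 10), A515 read. ED50 by nonlinear regression.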
On the technique in general: Sulforhodamine B stains cellular protein and so reports cell mass.

The target of test [2] is Transcription factor p65 (Homo sapiens, UniProt Q04206). The test is described as follows: Inhibition of NF-kappaB p65 isolated from nuclear extract of human HeLa cells assessed as blockade of binding to biotinylated consesus sequence by chemiluminescence assay. It counts as cell-free.
Sequence of Transcription factor p65 (Q04206 whole entry): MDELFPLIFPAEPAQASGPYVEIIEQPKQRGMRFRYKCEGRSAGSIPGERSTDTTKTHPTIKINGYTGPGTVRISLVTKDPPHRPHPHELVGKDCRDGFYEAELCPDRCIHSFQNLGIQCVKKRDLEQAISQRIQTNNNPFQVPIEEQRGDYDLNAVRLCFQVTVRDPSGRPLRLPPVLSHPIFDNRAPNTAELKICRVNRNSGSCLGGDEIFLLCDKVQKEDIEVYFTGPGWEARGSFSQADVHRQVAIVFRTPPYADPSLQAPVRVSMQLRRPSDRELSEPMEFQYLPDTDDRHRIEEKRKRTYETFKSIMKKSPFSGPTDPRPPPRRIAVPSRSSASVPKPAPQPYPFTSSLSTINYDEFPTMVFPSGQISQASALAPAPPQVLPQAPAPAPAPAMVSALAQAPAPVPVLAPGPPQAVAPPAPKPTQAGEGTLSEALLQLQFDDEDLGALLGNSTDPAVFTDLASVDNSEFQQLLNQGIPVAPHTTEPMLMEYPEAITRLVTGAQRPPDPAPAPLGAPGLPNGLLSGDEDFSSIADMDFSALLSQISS

For the molecule `COC(=O)[C@H]1[C@@H](O)[C@@]2(O)c3c(OC)cc(O[C@@H]4O[C@@H]([C@H](O)CO)CO[C@@H]4OC)cc3O[C@@]2(c2ccc(OC)cc2)[C@@H]1c1ccccc1`, the EC50 in test [1] stood at 2290 nM.
On the same count and under the same terms, for `COC(=O)[C@H]1[C@@H](O)[C@@]2(O)c3c(OC)cc(O[C@@H]4O[C@@H]([C@@H](O)CO)CO[C@@H]4OC)cc3O[C@@]2(c2ccc(OC)cc2)[C@@H]1c1ccccc1` the value was 1070 nM.
What is called IC50 is the midpoint of a concentration-inhibition curve. Take `CC(C)(O)[C@@H]1CC[C@@]2(O)CC[C@]3(C)[C@H](CC[C@@H]4[C@@]5(C)CCC(=O)C(C)(C)[C@H]5CC[C@]43C)[C@H]2O1`: the IC50 in test [2] was above 20000 nM. The EC50 in test [1] was above 10000 nM.
Taken in the same sequence, the figures for `CC(C)(O)[C@@H]1CC[C@](C)([C@H]2CC[C@]3(C)[C@@H]2CC[C@@H]2[C@@]4(C)CCC(=O)OC(C)(C)[C@@H]4CC[C@]23C)O1` were above 20000 nM and above 10000 nM.
In the case of `CC(C)(O)[C@@H]1CC[C@@](C)([C@H]2CC[C@]3(C)[C@@H]2CC[C@@H]2[C@@]4(C)CCC(=O)OC(C)(C)[C@@H]4CC[C@]23C)O1`, in test [2], the IC50 was above 20000 nM. Moreover, in test [1], the EC50 was above 10000 nM.
Taken in the same sequence, the figures for `CC(C)C1=CC2=C(CO)C(=O)C[C@@H](O)[C@]2(C)CC1` were above 20000 nM and above 10000 nM.
On to `COC(=O)[C@H]1[C@@H](O)[C@@]2(O)c3c(OC)cc(O[C@@H]4O[C@@H]([C@@H](O)CO)CO[C@H]4OC)cc3O[C@@]2(c2ccc(OC)cc2)[C@@H]1c1ccccc1` [2'-EPISILVESTROL], for which the EC50 in test [1] was 1 nM.
Turning to `CC[C@@]1(O)C(=O)OCc2c1cc1n(c2=O)Cc2cc3ccccc3nc2-1` [CAMPTOTHECIN], the EC50 in test [1] worked out at 60 nM.
Still for that read-out and setting: for `CC(=O)O[C@H]1C(=O)[C@@]2(C)[C@H]([C@H](OC(=O)c3ccccc3)[C@]3(O)C[C@H](OC(=O)[C@H](O)[C@@H](NC(=O)c4ccccc4)c4ccccc4)C(C)=C1C3(C)C)[C@]1(OC(C)=O)CO[C@@H]1C[C@@H]2O` [PACLITAXEL] the value was 0.6 nM.
As for `COC(=O)[C@H]1[C@@H](O)[C@@]2(O)c3c(OC)cc(O[C@@H]4O[C@@H]([C@H](O)CO)CO[C@H]4OC)cc3O[C@@]2(c2ccc(OC)cc2)[C@@H]1c1ccccc1` [SILVESTROL], the IC50 in test [2] is above 20000 nM. For the same molecule, in test [1], the EC50 was found to be 0.7 nM.
